The values below come from publication PMC6811699 (Stem Cells Translational Medicine, 2019).

Some results are limits rather than exact numbers.

In series [1] the test system is induced sensory neuron cells (iSNs). Put plainly: Resazurin reduction cell viability assay. The format is cell-based. The following applies: Homo sapiens, 48 h, read-out: Detected cell viability IC50. Summed up: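 iSNs were specified and matured, reseeded into 96‑well plates, and dosed 24 hours later. Compounds were given as four 10‑fold dilutions, 0.01–10 μM final, with 0.1% DMSO final, in quadruplicate wells, for 48 hours. Medium was then replaced with 10 μg/ml resazurin in snMat medium for 2 hours at 37°C, 5% CO₂. Fluorescence was read at 544/590 nm. There were three biological replicates, reported as mean ± SEM, and IC50 came from the dose–response.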

The test system is the same in series [2]. Put plainly: High-content imaging, neurite length analysis. The format is cell-based, human. The settings on record: 48 hours, 0.01–10 μM, treated 24 hours after seeding. Summed up:
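iSNs from blood-derived neural precursors, specified (DAPT, SU5402, CHIR99021) then matured (BDNF, GDNF, NGF, NT-3, ascorbic acid, forskolin), reseeded to 96-well plates; dosed 24 h later, 10-fold dilutions, 0.01–10 μM, 0.1% DMSO final, quadruplicate wells, 48 h.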

The conditions of series [3]: read-out: Reported neurite length IC50; literature values; cited from earlier work.
Another series has as its system patients. The settings on record: cited from earlier work.
For a further series, the system named is iSNs. Put plainly: Calcium imaging. The following applies: iSNs from adult nonmobilized PB, 30 μM α,β-meATP. The format is cell-based, human. The gist of the method: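 Mature iSNs were loaded with Fluo‑4‑AM for 1 hour at room temperature, then de‑esterified for 45 minutes. They were washed and kept in Hanks' balanced salt solution with 25 mM HEPES and 5.5 mM glucose. Agonists diluted in this buffer were applied at final 30 μM α,β‑meATP or 1 μM capsaicin to day‑7 iSNs in 96‑well plates. Peak calcium flux was recorded by epifluorescence microscopy with a xenon arc lamp.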

For the compound `CC(=O)O[C@H]1C(=O)[C@@]2(C)[C@H]([C@H](OC(=O)c3ccccc3)[C@]3(O)C[C@H](OC(=O)[C@H](O)[C@@H](NC(=O)c4ccccc4)c4ccccc4)C(C)=C1C3(C)C)[C@]1(OC(C)=O)CO[C@@H]1C[C@@H]2O` [Taxol, Paclitaxel], the IC50 in series [1] is 7400 nM; in series [3], 5.6 to 10 nM. Moreover, in series [2], the “effect on neurite length / neurite degeneration” value was “reduced neurite length in the absence of cytotoxicity”.

Consider `CC(C)C[C@H](NC(=O)[C@H](Cc1ccccc1)NC(=O)c1cnccn1)B(O)O` [Bortezomib], for which the IC50 was 1000 nM in series [1] and over 100000 nM in series [3]. Besides, in series [2], the “effect on neurite length / neurite degeneration” value is reported as “neurite degeneration only at the highest tested concentrations”. The NP incidence in the series on patients is 20–30%. The “Neurotoxic dose in patients” value in the series on patients is 30 mg/m^2.

In the case of `CC[C@]1(O)C[C@H]2CN(CCc3c([nH]c4ccccc34)[C@@](C(=O)OC)(c3cc4c(cc3OC)N(C=O)[C@H]3[C@@](O)(C(=O)OC)[C@H](OC(C)=O)[C@]5(CC)C=CCN6CC[C@]43[C@@H]65)C2)C1` [Vincristine], the IC50 in series [1] is 600 nM. For the same compound, the “effect on neurite length / neurite degeneration” value in series [2] was “reduced neurite length in the absence of cytotoxicity”. Besides, in the series with patients, the NP incidence entry is recorded as “Up to 20%” and the “Neurotoxic dose in patients” value is 5–15 mg/m^2.

Turning to `N.N.[Cl][Pt][Cl]` [Cisplatin], the “effect on neurite length / neurite degeneration” value in series [2] is on record as “reduced neurite length in the absence of cytotoxicity”. For the same compound, in series [3], the IC50 is over 100000 nM. For the same compound, the NP incidence with patients is 70–100%.

Turning to `Nc1ncnc2c1ncn2[C@@H]1O[C@H](COP(=O)(O)CP(=O)(O)OP(=O)(O)O)[C@@H](O)[C@H]1O` [α,β‐meATP, α,β‐methylene‐ATP], in the series on iSNs, the “cytosolic calcium response” value is listed as “robust elevation of cytosolic calcium”.

With `COc1cc([C@@H]2c3cc4c(cc3[C@@H](O[C@@H]3O[C@@H]5CO[C@@H](C)O[C@H]5[C@H](O)[C@H]3O)[C@H]3COC(=O)[C@H]23)OCO4)cc(OC)c1O` [Etoposide], the “effect on neurite length / neurite degeneration” value in series [2] is on record as “reduced neurite length in the absence of cytotoxicity”. For the same compound, the IC50 in series [3] is 360 nM.
